Results reported in ChEMBL document CHEMBL4118052, “Involvement of the Glucocorticoid Receptor in Pro-inflammatory Transcription Factor Inhibition by Daucane Esters from Laserpitium zernyi” (J Nat Prod, 2017).

Tests used:
[1] = target: T1, Glucocorticoid receptor (Homo sapiens) (UniProt P04150); test: Modulation of glucocorticoid receptor in human A549 cells assessed as 0.01 uM dexamethasone-induced GRE-driven promoter activity at 30 uM by luciferase reporter gene assay (reference value: 100%); format: cell-based
T1 sequence (whole entry): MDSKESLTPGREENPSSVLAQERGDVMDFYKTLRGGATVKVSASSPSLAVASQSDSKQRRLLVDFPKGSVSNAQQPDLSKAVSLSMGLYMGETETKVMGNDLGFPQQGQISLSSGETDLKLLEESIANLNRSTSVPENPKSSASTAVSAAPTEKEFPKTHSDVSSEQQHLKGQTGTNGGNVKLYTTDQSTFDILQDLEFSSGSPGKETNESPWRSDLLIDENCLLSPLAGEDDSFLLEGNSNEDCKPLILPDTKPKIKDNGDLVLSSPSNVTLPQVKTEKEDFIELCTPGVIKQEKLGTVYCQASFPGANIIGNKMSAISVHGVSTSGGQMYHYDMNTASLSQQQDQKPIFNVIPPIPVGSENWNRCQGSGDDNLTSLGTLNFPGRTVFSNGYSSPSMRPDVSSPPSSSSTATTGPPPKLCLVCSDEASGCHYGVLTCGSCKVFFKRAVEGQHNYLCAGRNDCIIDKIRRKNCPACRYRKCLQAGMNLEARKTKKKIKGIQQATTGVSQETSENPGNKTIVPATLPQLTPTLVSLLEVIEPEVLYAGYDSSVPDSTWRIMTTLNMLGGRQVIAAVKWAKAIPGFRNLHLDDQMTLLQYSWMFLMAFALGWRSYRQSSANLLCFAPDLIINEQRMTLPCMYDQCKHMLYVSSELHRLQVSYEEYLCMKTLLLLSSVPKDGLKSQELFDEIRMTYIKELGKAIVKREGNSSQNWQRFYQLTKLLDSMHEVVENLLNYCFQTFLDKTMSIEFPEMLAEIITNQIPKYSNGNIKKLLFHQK
Outline: (§1)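 A549 cells with a stably integrated GRE-dependent promoter-luciferase construct. Compound at 10 or 30 μM given together with dexamethasone at 0.1 or 0.01 μM. Luciferase expressed as % of Dex-induced expression with solvent alone. Mean ± SD of ≥3 independent replicates.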

A549 [2] = test: Cytotoxicity against PMA stimulated human A549 cells harboring AP-1-Luc assessed as reduction in cell viability preincubated for 1 hr followed by PMA stimulation measured after 5 hrs by Cell-Titer Glo assay; format: cell-based; details: a549, 5 h
Outline: (§2)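 AP-1-Luc A549 cells (9000/well) incubated 24 h, then compound (10, 30, 60 μM) or solvent added. PMA induction 1 h later, 5 h further incubation. Viability by Cell Titer Glo ATP luminescence. Solvent group treated with PMA set as 100%.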

[3] = target: T1, Glucocorticoid receptor (Homo sapiens); test: Modulation of glucocorticoid receptor in human A549 cells assessed as 0.01 uM dexamethasone-induced GRE-driven promoter activity at 10 uM by luciferase reporter gene assay (reference value: 100%); format: cell-based; outline: as §1
[4] = target: T1, Glucocorticoid receptor (Homo sapiens); test: (§3) Modulation of glucocorticoid receptor in human A549 cells harboring NFkB-Luc assessed as reduction in TNFalpha-induced NFkB activity preincubated for 1 hr followed by TNFalpha stimulation measured after 5 hrs by luciferase reporter gene assay; format: cell-based
Outline: (§4)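 A549 cells with stably integrated NF-κB-Luc (9000/well, 24 h) given compound at 10, 30 or 60 μM, dexamethasone 1 μM or solvent for 1 h. TNF (200 IU/mL) induction for 5 h, then luciferase read. Values as % of TNF-induced solvent control; four independent replicates; one-way ANOVA.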

[5] = target: T1, Glucocorticoid receptor (Homo sapiens); test: Modulation of glucocorticoid receptor in human A549 cells harboring AP-1-Luc assessed as reduction in PMA-induced AP-1 activity preincubated for 1 hr followed by PMA stimulation measured after 5 hrs by luciferase reporter gene assay; format: cell-based
Outline: (§5)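 AP-1-Luc A549 cells (9000/well, 24 h) pretreated 1 h with compound (10–60 μM), dexamethasone 1 μM or solvent, then PMA-induced for 5 h. Luciferase activity as % of PMA-induced solvent group. One-way ANOVA with Tukey test.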

A549 [6] = test: Cytotoxicity against TNFalpha stimulated human A549 cells harboring NFkB-Luc assessed as reduction in cell viability preincubated for 1 hr followed by TNFalpha stimulation measured after 5 hrs by Cell-Titer Glo assay; format: cell-based; details: a549, 5 h
Outline: (§6)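 A549 cells with stably integrated NF-κB-Luc seeded at 9000/well for 24 h, then exposed to compound (10, 30, 60 μM) or solvent. TNF given 1 h later, 5 h incubation. Cell Titer Glo ATP readout, with TNF-treated solvent group as 100%.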

[7] = target: T1, Glucocorticoid receptor (Homo sapiens); test: Modulation of glucocorticoid receptor in human A549 cells assessed as 0.1 uM dexamethasone-induced GRE-driven promoter activity at 10 uM by luciferase reporter gene assay (reference value: 100%); format: cell-based; outline: as §1
[8] = target: T1, Glucocorticoid receptor (Homo sapiens); test: Modulation of glucocorticoid receptor in human A549 cells assessed as 0.1 uM dexamethasone-induced GRE-driven promoter activity at 30 uM by luciferase reporter gene assay (reference value: 100%); format: cell-based; outline: as §1
A549 [9] = test: Cytotoxicity against TNFalpha stimulated human A549 cells harboring NFkB-Luc assessed as reduction in cell viability at 60 uM preincubated for 1 hr followed by TNFalpha stimulation measured after 5 hrs by Cell-Titer Glo assay relative to control; format: cell-based; details: a549, 5 h; outline: as §6
A549 [10] = test: Inhibition of TNFalpha-induced NFkB activity in GR knockout human A549 cells harboring NFkB-Luc assessed as NFkB activity at 30 uM preincubated for 1 hr followed by TNFalpha stimulation measured after 5 hrs by luciferase reporter gene assay (reference value: 100%); format: functional; parameters: scale not given: the % may be the effect or the level left
Outline: (§7)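 GR-knockout A549 cells carrying stably integrated NF-κB-Luc. Pretreatment 1 h with compound (30 μM) or dexamethasone (1 μM), then TNF (200 IU/mL) for 5 h. Luciferase luminescence as % of TNF-induced solvent control.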

[11] = Cytotoxicity against PMA stimulated human A549 cells harboring AP-1-Luc assessed as cell viability at 30 uM preincubated for 1 hr followed by PMA stimulation measured after 5 hrs by Cell-Titer Glo assay (reference value: 100%); format: cell-based; details: read-out: Activity; outline: as §2
A549 [12] = test: Cytotoxicity against PMA stimulated human A549 cells harboring AP-1-Luc assessed as reduction in cell viability at 60 uM preincubated for 1 hr followed by PMA stimulation measured after 5 hrs by Cell-Titer Glo assay relative to control; format: cell-based; details: a549, 5 h; outline: as §2
[13] = Cytotoxicity against GR knockout human A549 cells harboring Neo-Luc assessed as cell viability at 30 uM by Cell-Titer Glo assay (reference value: 100%); format: cell-based; details: read-out: Activity
Outline: (§8)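 NeoLuc A549 cells (9000/well) incubated 24 h, then test compound or solvent added; viability by Cell Titer Glo ATP luminescence, run by the same protocol as the reporter assays. Solvent-treated control taken as 100%.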

A549 [14] = test: Cytotoxicity against GR knockout human A549 cells harboring Neo-Luc assessed as reduction in cell viability at 60 uM by Cell-Titer Glo assay relative to control; format: cell-based; details: a549, 60 µM; outline: as §8
[15] = Cytotoxicity against TNFalpha stimulated human A549 cells harboring NFkB-Luc assessed as cell viability at 30 uM preincubated for 1 hr followed by TNFalpha stimulation measured after 5 hrs by Cell-Titer Glo assay (reference value: 100%); format: cell-based; details: read-out: Activity; outline: as §6
[16] = target: T1, Glucocorticoid receptor (Homo sapiens); test: Modulation of glucocorticoid receptor in human A549 cells assessed as TNFalpha-induced CCL2 production at 30 uM preincubated for 1 hr followed by TNFalpha stimulation measured after 5 hrs by ELISA (reference value: 100%); format: cell-based
Outline: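 Basal (non-reporter) A549 cells treated with compound at 30 μM, then TNF (200 IU/mL). CCL2 protein in medium measured by ELISA, as % of TNF-treated solvent control. Mean ± SD of three independent replicates; Student's t test.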

[17] = target: T1, Glucocorticoid receptor (Homo sapiens); test: Modulation of glucocorticoid receptor in human A549 cells harboring AP-1-Luc assessed as reduction in PMA-induced AP-1 activity by measuring AP-1 activity at 60 uM preincubated for 1 hr followed by PMA stimulation measured after 5 hrs by luciferase reporter gene assay (reference value: 100%); format: cell-based; parameters: scale not given: the % may be the effect or the level left; outline: as §5
[18] = Cytotoxicity against GR knockout human A549 cells harboring Neo-Luc assessed as cell viability at 60 uM by Cell-Titer Glo assay (reference value: 100%); format: cell-based; details: read-out: Activity; outline: as §8
[19] = Cytotoxicity against PMA stimulated human A549 cells harboring AP-1-Luc assessed as cell viability at 60 uM preincubated for 1 hr followed by PMA stimulation measured after 5 hrs by Cell-Titer Glo assay (reference value: 100%); format: cell-based; details: read-out: Activity; outline: as §2
[20] = target: T1, Glucocorticoid receptor (Homo sapiens); test: as §3, with “activity by measuring NFkB activity at 60 uM” for “activity”, “assay (reference value: 100%)” for “assay”; format: cell-based; parameters: scale not given: the % may be the effect or the level left; outline: as §4
[21] = Cytotoxicity against TNFalpha stimulated human A549 cells harboring NFkB-Luc assessed as cell viability at 60 uM preincubated for 1 hr followed by TNFalpha stimulation measured after 5 hrs by Cell-Titer Glo assay (reference value: 100%); format: cell-based; details: read-out: Activity; outline: as §6
A549 [22] = test: Inhibition of TNFalpha-induced NFkB activity in GR knockout human A549 cells harboring NFkB-Luc assessed as NFkB activity at 1 uM preincubated for 1 hr followed by TNFalpha stimulation measured after 5 hrs by luciferase reporter gene assay (reference value: 100%); format: functional; parameters: scale not given: the % may be the effect or the level left; outline: as §7

Structure (SMILES): C/C=C(/C)C(=O)O[C@@H]1C[C@@](O)(C(C)C)[C@@H]2CC=C(C)C(=O)[C@@H](O)[C@]21C
- Activity [1]: 52.8%
- Activity (A549 [2]): Dose-dependent effect
- Activity [3]: > 90%
- Activity [4]: Dose-dependent effect
- Activity [5]: Dose-dependent effect
- Activity (A549 [6]): Dose-dependent effect
- Activity [7]: > 90%
- Activity [8]: 71.6%

Structure (SMILES): C/C=C(/C)C(=O)O[C@@H]1C[C@@](O)(C(C)C)[C@@H]2CCC(C)=C[C@@H](O)[C@]21C
- Activity [1]: 77%
- Activity (A549 [9]): <= 10%
- Activity (A549 [10]): 91.8%
- Activity (A549 [2]): Dose-dependent effect
- Activity [3]: > 90%
- viability at 5 h, 30 µM [11]: > 97%
- Activity (A549 [12]): <= 10%
- Activity [4]: Dose-dependent effect
- viability at 30 µM [13]: > 97%
- Activity (A549 [14]): <= 10%
- Activity [5]: Dose-dependent effect
- viability at 5 h, 30 µM [15]: > 97%
- Activity (A549 [6]): Dose-dependent effect
- Activity [7]: > 90%
- Activity [8]: 80.9%

Structure (SMILES): C/C=C(/C)C(=O)O[C@@H]1C=C(C)CC[C@]2(O)[C@@H](C(C)C)CC(=O)[C@]12C
- Activity [16]: 70.1%
- Activity [1]: 80.4%
- Activity (A549 [9]): <= 10%
- Activity [17]: 41.4%
- Activity (A549 [2]): Dose-dependent effect
- Activity [3]: > 90%
- viability at 5 h, 30 µM [11]: > 97%
- Activity (A549 [12]): <= 10%
- Activity [4]: Dose-dependent effect
- viability at 30 µM [13]: > 97%
- Activity (A549 [14]): <= 10%
- Activity [5]: Dose-dependent effect
- viability at 5 h, 30 µM [15]: > 97%
- Activity (A549 [6]): Dose-dependent effect
- Activity [7]: > 90%
- Activity [8]: 74.5%

Structure (SMILES): C/C=C(/C)C(=O)O[C@H]1C[C@@](C)(O)C(=O)[C@@H](OC(=O)/C(C)=C\C)[C@@]2(C)CC[C@@](O)(C(C)C)[C@H]12
- Activity [1]: 83.5%
- Activity (A549 [2]): Dose-dependent effect
- Activity [3]: > 90%
- Activity [4]: Dose-dependent effect
- Activity [5]: Dose-dependent effect
- Activity (A549 [6]): Dose-dependent effect
- Activity [7]: > 90%
- Activity [8]: > 90%

Structure (SMILES): C/C=C(/C)C(=O)O[C@@H]1C[C@@](O)(C(C)C)[C@@H]2CCC(C)=C[C@@H](OC(C)=O)[C@]21C
- viability at 60 µM [18]: 90%
- Activity [16]: 72.1%
- viability at 5 h, 60 µM [19]: 93.4%
- Activity [1]: 48.9%
- Activity (A549 [10]): 83.6%
- Activity [17]: 41%
- Activity (A549 [2]): Dose-dependent effect
- Activity [3]: 70.1%
- Activity [20]: 52%
- viability at 5 h, 30 µM [11]: > 95%
- viability at 5 h, 60 µM [21]: 97.3%
- Activity [4]: Dose-dependent effect
- viability at 30 µM [13]: > 95%
- Activity [5]: Dose-dependent effect
- viability at 5 h, 30 µM [15]: > 95%
- Activity (A549 [6]): Dose-dependent effect
- Activity [7]: 78%
- Activity [8]: 67.1%

Structure (SMILES): C[C@@H]1C[C@H]2[C@@H]3CCC4=CC(=O)C=C[C@]4(C)[C@@]3(F)[C@@H](O)C[C@]2(C)[C@@]1(O)C(=O)CO [DEXAMETHASONE]
- Activity (A549 [22]): 97.2%
